Here are results for 5 compounds from BindingDB's records for doi:10.1021/jm950682e (Institute De Recherches Servier, 1996).

Numbered stars: 1 amine (or outer) side, 2 acyl side, 3 side chain; on linkers, the order of the positions; unused ones are H or OH. Square brackets hold non-standard residues; d marks the D form. Peptide text beside a SMILES is read from it. * marks the point of attachment. Pentanoyl(5-guanidino) = NC(N)=NCCCCC(=O)*; NH(CH2)9CO = O=C(CCCCCCCCCN[*:1])[*:2]; Oic = O=C(O)[CH]1C[CH]2CCCC[CH]2N1; Tic = O=C(O)[CH]1Cc2ccccc2CN1; 2Thi = N[CH](Cc1cccs1)C(=O)O; X2 = N=C(N)NCCCCCC(=O)*; GABA = NCCCC(=O)O

The assay has as its target T1, B2 bradykinin receptor (Oryctolagus cuniculus, UniProt Q28642).
T1 sequence (Q28642 whole entry): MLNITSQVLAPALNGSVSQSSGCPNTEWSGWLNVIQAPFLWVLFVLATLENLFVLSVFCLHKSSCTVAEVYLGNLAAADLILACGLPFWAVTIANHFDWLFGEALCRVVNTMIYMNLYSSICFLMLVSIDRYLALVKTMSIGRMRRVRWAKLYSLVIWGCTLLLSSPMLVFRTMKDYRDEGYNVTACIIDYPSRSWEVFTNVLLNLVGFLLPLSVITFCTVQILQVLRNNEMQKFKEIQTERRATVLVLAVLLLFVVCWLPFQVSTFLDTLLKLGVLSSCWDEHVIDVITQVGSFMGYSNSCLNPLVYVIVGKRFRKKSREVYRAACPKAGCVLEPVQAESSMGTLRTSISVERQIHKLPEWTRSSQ
The assay can be described thus: In vitro antagonistic activity against kinin-induced rabbit jugular vein contraction. Summed up:
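Rabbit jugular vein rings (B2 tissue), reference KCl 60 mM contraction then 45 min rest; antagonist, usually 10-7, 10^-6 and 10^-5 M, incubated 45 min before cumulative bradykinin; one curve per ring; pA2 by Tallarida's method with Schild slope constrained to unity, or pKB from EC50 ratio when activity appeared only at 10^-5 M.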

One may read the Kd as the equilibrium constant for the complex coming apart. Lower therefore signals tighter binding. Compound `N=C(N)NCCCC(NC(=O)C1CC2CCCCC2N1C(=O)C1Cc2ccccc2CN1C(=O)C(Cc1cccs1)NC(=O)CCCN)C(=O)O` (stereo not given) (H-[GABA][2Thi][Tic][Oic]R-OH; configuration not given here) displayed a Kd of 251 nM.
As to `N=C(N)NCCCC(NC(=O)C1CC2CCCCC2N1C(=O)C1Cc2ccccc2CN1C(=O)C(Cc1ccccc1)NC(=O)CCCN)C(=O)O` (stereo not given) (H-[GABA]F[Tic][Oic]R-OH; configuration not given here), binding was characterised by a dissociation constant (Kd) of 363 nM. This Kd and that of the compound before are within 1.5-fold of each other.
`N=C(N)NCCCCCC(=O)NC(Cc1cccs1)C(=O)N1Cc2ccccc2CC1C(=O)N1C(C(=O)NC(CCCNC(=N)N)C(=O)O)CC2CCCCC21` (stereo not given) (X2-[2Thi][Tic][Oic]R-OH; configuration not given here) showed a Kd of 3390 nM. This Kd lies about 9.3-fold higher than the previous one.
`N=C(N)NCCCCC(=O)NC(Cc1cccs1)C(=O)N1Cc2ccccc2CC1C(=O)N1C(C(=O)NC(CCCNC(=N)N)C(=O)O)CC2CCCCC21` (stereo not given) ({Pentanoyl(5-guanidino)}-[2Thi][Tic][Oic]R-OH; configuration not given here) gave a Kd of 3020 nM.
The compound `N=C(N)NCCCC(NC(=O)C1CC2CCCCC2N1C(=O)C1Cc2ccccc2CN1C(=O)C(Cc1cccs1)NC(=O)CCCCCCCCCN)C(=O)O` (stereo not given) ({NH(CH2)9CO}-[2Thi][Tic][Oic]R-OH; configuration not given here) registered a Kd of 468 nM.
